One block for each molecule: values may come before it. *1 amine or outer side, *2 acyl side, *3 side chain or, on linkers, in order; H or OH if unused. Bridges are numbered along the chain shown (N, C = ends). [ ]: non-standard residue; d: D form. Tyr(OMe) = O-methyl-tyrosine, COc1ccc(C[C@H](N[*:1])C(=O)[*:2])cc1
Assays:
[1] = system: classical pathway of complement activation; experiment: Complement inhibition assay; assay type: biochemical
How it was run: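 Classical-pathway activation was triggered by antigen–antibody complexes formed on the ELISA plate: an albumin-coated plate bound by a polyclonal anti-ovalbumin antibody. C3b deposited in the presence of the test peptide was detected by ELISA. Percent inhibition was plotted against peptide concentration and fitted to a logistic dose-response function to derive IC50.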

[2] = target: complement C3 (Homo sapiens) (UniProt P01024); experiment: ITC; settings: cited from earlier work
[3] = target: complement C3 (Homo sapiens), P01024; experiment: ITC; settings: Y4 is O-methyl-Tyr, N-acetyl, C-amide, disulfide C2-C12

Molecule: Ac-ICV(1MeW)QisoDWGAHRCT [4(1MeW)6(isoD)]
inhibitory activity (in words) ([1]; listed as 4(1MeW)6isoD): lacked inhibitory activity
inhibitory activity (in words) ([1]; listed as 6isoD): complete loss of activity

Molecule: compstatin 4(5MeW)
Kd [2]: 120 nM

Kd [3]: 115 nM
B1: compstatin 4MeY (peptide)
chain: Ac-ICV[Tyr(OMe)]QDWGAHRCT-NH2
modifications: disulfide 2-12
SMILES: CC[C@H](C)[C@H](NC(C)=O)C(=O)N[C@H]1CSSC[C@@H](C(=O)N[C@H](C(N)=O)[C@@H](C)O)NC(=O)[C@H](CCCNC(=N)N)NC(=O)[C@H](Cc2c[nH]cn2)NC(=O)[C@H](C)NC(=O)CNC(=O)[C@H](Cc2c[nH]c3ccccc23)NC(=O)[C@H](CC(=O)O)NC(=O)[C@H](CCC(N)=O)NC(=O)[C@H](Cc2ccc(OC)cc2)NC(=O)[C@H](C(C)C)NC1=O

Source: paper PMC2760637 (Journal of molecular recognition : JMR, 2009)
